Shown are actives, neighbours in structure and some others; about 1.8% of the full set was active somewhere.
Jurkat NFkB inh – inhibitors of the PMA/ionomycin-induced NF-kB reporter in Jurkat cells. PMA/ionomycin-induced NF-kB luciferase reporter, luminescence. inhibition, % at 4 µM. hit rate 0.53% among 330,000. AID 435003; in the data active = inhibition above about 50%
697 NFkB inh – lowers PMA/ionomycin-induced NF-kB signal in 697 B cells; hit rate 0.33% among 330,000; AID 435022; 697 B-cell NF-kB luciferase reporter, 16 h; inhibition, % at 4 µM; in the data active = inhibition above about 35%
NR2E3 ag-1 – human photoreceptor-specific nuclear receptor agonism; CHO-S Gal4-NCOR/VP16-NR2E3 two-hybrid, luciferase; hit rate 0.35% among 360,000; inhibition of corepressor binding, % at 3.98 µM;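 active = inhibition above the mean of all tested compounds plus 3 SD, cut at about 70% in these data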;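 note: higher means lower luciferase signal from less NR2E3 corepressor binding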
Target sequence (Q9Y5X4 whole entry, looked up, the tested form may be a part): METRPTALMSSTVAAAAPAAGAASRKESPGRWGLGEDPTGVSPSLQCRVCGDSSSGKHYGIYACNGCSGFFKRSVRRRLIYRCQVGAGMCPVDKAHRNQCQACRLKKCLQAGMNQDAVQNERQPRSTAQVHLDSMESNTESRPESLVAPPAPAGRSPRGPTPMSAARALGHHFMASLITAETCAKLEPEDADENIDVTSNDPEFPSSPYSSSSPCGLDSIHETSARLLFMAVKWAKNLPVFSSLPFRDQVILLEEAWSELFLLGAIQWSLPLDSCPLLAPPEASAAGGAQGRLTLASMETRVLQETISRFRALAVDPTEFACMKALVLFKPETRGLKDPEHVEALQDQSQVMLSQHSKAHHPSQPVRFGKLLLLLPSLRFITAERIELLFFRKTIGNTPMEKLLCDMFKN
GalR3 antag – antagonists of human GalR3 | hit rate 0.44% among 360,000 | AID 651719 | inhibition, % at 3 µM | HEK293 GalR3-CNG cAMP membrane potential fluorescence; galR3 body fused to GalR1 C-terminus | O60755;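 active = inhibition above the screen-wide average plus 3 SD, cut at about 13% in these data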;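 note: forskolin and galanin both at EC90 stimulate the cells; cAMP rise reported by CNG channel membrane potential dye signal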
Gli-Sufu block – antagonists of Gli-Sufu signaling. hit rate 0.74% among 340,000. Sufu-KO-LIGHT fibroblasts, Gli luciferase reporter luminescence. inhibition, % at 5 µM;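 active = inhibition above about 55%, limit read from the data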
NR2E3 ag-2 – agonists of human nuclear receptor NR2E3; hit rate 0.12% among 320,000; inhibition of corepressor binding, % at 4.78 µM; GST-NR2E3/biotin-RetCOR TR-FRET, 1536-well; Q9Y5X4;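 active = percent inhibition above the cutoff of mean plus 3 SD of all tested compounds, set per screening campaign, cut at about 20% in these data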
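Material: NR2E3–RetCOR corepressor complex / Amount: 1.35 nM GST-NR2E3 / Medium: Tris pH 7.5 / Compound: single nominal compound dose of 4.8 µM / Incubation: 5 h at 4 °C / Technique: TR-FRET, Eu(K)-anti-GST donor, streptavidin-D2 acceptor, ex 340, em 617/671 nm / Read-out basis: percent loss of FRET ratio relative to control wells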
Jurkat NFkB conf – lowers PMA/ionomycin-induced NF-kB signal in Jurkat cells | shares compounds with Jurkat NFkB inh | Jurkat NF-kB luciferase, 16 h | inhibition, % at 4 µM | hit rate 27% among 2,700 | AID 435020;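 active = inhibition reaching about 45% at 4 µM in either replicate, limit read from the data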
Numbers stand for hits; – = inactive; · = no result shown.

SMILES | Jurkat NFkB inh | 697 NFkB inh | NR2E3 ag-1 | GalR3 antag | Gli-Sufu block | NR2E3 ag-2 | Jurkat NFkB conf
CC(=O)OCC(COC(C)=O)(CN1C(=O)c2ccccc2C1=O)CN1C(=O)c2ccccc2C1=O | · | · | · | – | · | · | ·
COc1ccc(C(=O)N2CCCC(c3ccccc3)=N2)cc1 | – | – | – | – | – | – | ·
CN(C)CCNC(=O)C(=O)Nc1ccc2c(c1)N(S(=O)(=O)c1cccs1)CCC2 | 65 | – | – | – | – | – | –
Nc1cc(N)nc(SCC(=O)c2ccc3c(c2)NC(=O)CO3)n1 | – | – | – | – | – | – | ·
Cc1ccccc1S(=O)(=O)N1CCCc2nc(-c3ccc(Br)cc3)ccc21 | · | · | · | – | · | · | ·
Cc1ccccc1C(=O)Nc1ccnn1C1CCN(C(=O)C2CCOC2)CC1 (configuration not stated) | – | – | – | – | – | – | ·
CN(Cc1nc2ccccc2c(=O)[nH]1)C(=O)c1cccc(S(=O)(=O)N2CCc3ccccc32)c1 | 59 | – | – | – | – | · | –
CCOC(=O)c1sc(NC(=O)c2ccc(Br)o2)cc1C | – | – | – | – | – | – | –
O=C(Nc1ccc(-c2nc3ccccc3s2)c(OC(=O)c2ccccc2)c1)c1ccccc1 | – | – | – | – | – | – | –
COc1ccc(C2CC(=O)C(c3cccc(F)c3)=CN2Cc2ccccc2)cc1 (configuration not stated) | · | · | · | – | · | · | ·
COc1ccccc1C(=O)NC(=O)COC(=O)CCS(=O)(=O)c1ccc(C)cc1 | – | – | – | – | – | – | ·
CC(=NNC(=S)N1CCCCC1)c1cccc(C)n1 | · | · | – | – | – | · | ·
CC[C@H](C)[C@H]1CNC(=O)C(=O)N1CC1CCN(CC(C)C)CC1 | · | · | · | – | · | · | ·
COc1cc2ccccc2cc1C(=O)NC1CCC(C)CC1 (configuration not stated) | 95 | – | – | – | – | · | –
COC(=O)C1=C(C)N(Cc2ccc(C(F)(F)F)cc2)C(=NCc2ccc(C(F)(F)F)cc2)NC1c1cccc(C(F)(F)F)c1 (configuration not stated) | · | · | · | – | · | · | ·
COc1ccc(CCNc2cc(N3CCN(C(=O)c4ccc(C)cc4)CC3)ccc2[N+](=O)[O-])cc1OC | 75 | – | · | · | · | – | 67
CCn1c(C)[n+](Cc2ccccc2)c2ccc(C(=O)OC)cc21 | – | – | – | – | – | – | ·
O=C(Cc1cn(Cc2ccccc2)c2ccccc12)Nc1ccc(Oc2cccnc2)cc1 | · | · | · | – | · | · | ·
CCn1c(SCC(=O)Nc2ccc3c(c2)n(C)c(=O)n3C)nnc1-c1ccncc1 | – | – | – | – | – | – | ·
COc1nc(-c2cccs2)cc(-c2ccc(C)cc2)c1C#N | 57 | – | – | – | – | – | –
C[C@H](CO)N1C[C@H](C)[C@H](CN(C)C(=O)Nc2ccc(F)cc2)Oc2ncc(Br)cc2C1=O | · | · | · | – | · | · | ·
COC(=O)[C@]12C[C@H](CC(=O)N3CCOCC3)C(=O)N(CCC3=CCCCC3)C1=C[C@H](COCc1ccccc1)O[C@@H]2C | · | · | · | – | · | · | ·
CCN(CC(=O)NCc1ccc(F)cc1)C(=O)/C=C/c1ccc(OC)c(S(=O)(=O)NC(C)C)c1 | 51 | – | – | – | – | – | –
Cc1ccc(C)c(CN2C(=O)c3ccccc3S(=O)(=O)c3ccc(C(=O)N4CCN(C)CC4)cc32)c1 | – | – | – | – | – | – | ·
O=C(Nc1ccccc1)C1Cc2ccccc2CN1C(=O)c1ccco1 (configuration not stated) | – | – | – | – | – | – | –
SMILES | Jurkat NFkB inh | 697 NFkB inh | NR2E3 ag-1 | GalR3 antag | Gli-Sufu block | NR2E3 ag-2 | Jurkat NFkB conf
Nc1nc(CSc2n[nH]c(-c3ccccc3)n2)nc(Nc2ccccc2)n1 | – | – | – | – | – | – | ·
c1ccc2nc(-c3ccc4c(c3)OCO4)ccc2c1 | – | – | – | – | – | – | –
Oc1ccc(F)cc1-c1cc(-c2ccc3c(c2)OCCO3)n[nH]1 | – | – | – | – | – | – | –
O=C(Nc1ccccc1N1CCCCC1)c1ccc(-c2ccc(Cl)cc2)o1 | 54 | – | – | – | – | – | –
COC(=O)c1[nH]c2ccc(F)cc2c1NS(=O)(=O)c1ccc(OC)cc1 | 66 | – | – | – | – | – | 47
CCCCCCCCN1C(=O)[C@@H](CC(=O)NCc2cccc3ccccc23)C[C@@]2(C(=O)OC)C1=C[C@H](C1CCCC1)O[C@@H]2C | · | · | · | – | · | · | ·
Cc1nc(N)nc(Nc2ccc(Cl)cc2)c1Br | – | – | – | – | – | – | ·
O=C(C1=C(O)C(=O)N(c2ncccn2)C1c1ccc(Cl)cc1)c1ccco1 (configuration not stated) | – | – | – | – | – | – | ·
COc1cccc(-c2cc(C(=O)NC3CCCC3)no2)c1 | – | – | – | – | – | – | –
CCOC(=O)c1c(NC(=O)CSc2c[nH]c3ccccc23)sc2c1CCC2 | 55 | – | – | · | – | – | –
O=C(CCNC(=O)c1ccc([N+](=O)[O-])cc1)Nc1cccc(S(=O)(=O)N2CCCCCC2)c1 | – | – | – | – | – | – | ·
COc1ccc(OCC(=O)Nc2ccc(OC)c(S(=O)(=O)N3CCCCC3)c2)cc1 | 50 | – | – | – | – | – | –
Cc1ccc(C)c(NC(=O)CN(C)C(=O)c2cccc(S(=O)(=O)N3CCCC3)c2)c1 | – | – | – | – | – | · | ·
O=C1CC(C(=O)N2CCc3ccccc32)CN1c1cccc(C(F)(F)F)c1 (configuration not stated) | – | – | – | – | – | – | ·
CCc1ccc(S(=O)(=O)/N=C2\C=C(Nc3ccc(C(=O)O)cc3)C(=O)c3ccccc32)cc1 | – | – | – | – | – | – | ·
O=C(Nc1nc2cc3c(cc2s1)OCO3)C1CCCCC1 | – | – | – | – | – | – | –
COC(=O)C1=C(C)N(Cc2ccc(C(F)(F)F)cc2)C(=NCc2ccc(C(F)(F)F)cc2)NC1c1ccccc1 (configuration not stated) | · | · | · | – | · | · | ·
COc1cc2c(cc1OC)[C@@]1(c3ccccc3)CCCC[C@H]1[C@@H]2NC(=O)C(F)(F)F | · | · | · | – | · | · | ·
O=S(=O)(c1ccc(F)cc1)N1CCCc2nc(-c3ccc(Br)cc3)ccc21 | · | · | · | – | · | · | ·
CCC1=Nc2cc(C(=O)NCCN3CCOCC3)ccc2Sc2ccccc21 | – | – | – | – | – | – | ·
O=C(NC(C(=O)N1CCCC1C(=O)NC1CCCC1)c1ccccc1)c1cccs1 (configuration not stated) | · | · | · | – | · | · | ·
CC(=O)Nc1ccc(C23CC4CC(CC(C4)C2)C3)cc1 | – | – | – | – | – | – | ·
COC(=O)c1sc(NC(=O)c2ccoc2C)nc1C | · | · | – | – | – | · | ·
Cc1ccc2c(c1)Oc1ccc(NC(=O)CCl)cc1C(=O)N2 | 64 | – | – | – | – | – | 51
OC(CSc1ccccc1)CN1CCN(c2ccc(Cl)cc2)CC1 (configuration not stated) | · | · | – | – | – | · | ·
CCOC(=O)N1CCN(C(=O)C2CCN(S(=O)(=O)N3CCC4(CC3)OCCO4)CC2)CC1 | – | – | – | – | – | – | ·
